According to ChEMBL document CHEMBL2069194, “Synthesis of sulfur containing dihydro-pyrrolo derivatives and their biological evaluation as antioxidants” (Bioorg Med Chem, 2012):
Activity calls are given as the source filed them. The rule behind the calls is not given here.

Legend:
[1] = Antioxidant activity assessed as inhibition of linoleic acid peroxidation at 100 uM by AAPH assay by UV spectrometry; assay type: functional
Summary of the method: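 Linoleic acid dispersion (10 µL of 16 mM) in 0.05 M phosphate buffer pH 7.4 at 37 °C; oxidation started under air by adding 50 µL of 40 mM AAPH, with 10 µL aliquots of compound present. Conjugated diene hydroperoxide formation followed as rise in absorbance at 234 nm; blank run contained same DMSO level.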

[2] = test system: Radical scavenging activity; experiment: Antioxidant activity assessed as reduction of DPPH radical generation at 50 uM incubated for 20 mins at room temperature; assay type: functional; parameters: scale not given: the % may be the effect or the level left
Summary of the method: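 DPPH radical interaction in ethanol, compound final 50 µM (equimolar with DPPH); ethanol as control. Absorbance at 517 nm read after 20 min at room temperature.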

Glycine max = experiment: Inhibition of soybean lipoxygenase using sodium linoleate substrate at 100 uM
Summary of the method: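 Soybean lipoxygenase (0.2 mL of 1/9 × 10^-4 w/v solution in saline) incubated at room temperature with compound in ethanol and sodium linoleate 100 µM. Conversion to 13-hydroperoxylinoleic acid recorded at 234 nm, compared against caffeic acid 600 µM as standard inhibitor.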

SMILES | inhibition (Glycine max) | inhibition [1] | Activity [2]
COC(=O)[C@@H]1N=C(SCc2ccccc2)[C@H]2C(=O)N(c3ccccc3)C(=O)[C@H]21 (relative stereo) | 83% | 98% | 15%
COC(=O)[C@H]1N=C(SC(C)C)[C@H]2C(=O)N(c3ccccc3)C(=O)[C@H]21 (relative stereo) | 44% | 72% | 13%
Cc1c(C)c2c(c(C)c1O)CCC(C)(C(=O)O)O2 (stereo not drawn) |  | 63% | 
COC(=O)[C@H]1N=C(SC)[C@H]2C(=O)N(c3ccccc3)C(=O)[C@H]21 (relative stereo) |  | 84% | 8%
CC(Cc1ccc(O)c(O)c1)C(C)Cc1ccc(O)c(O)c1 (stereo not drawn) | 64% |  | 81%
COC(=O)[C@H]1N=C(SCc2ccccc2)[C@H]2C(=O)N(c3ccccc3)C(=O)[C@H]21 (relative stereo) | 73% | 76% | 11%

The next lines start with results.

inhibition (Glycine max) | SMILES | inhibition [1] | Activity [2]
91% | CCCCSC1=N[C@@H](C(=O)OC)[C@@H]2C(=O)N(c3ccccc3)C(=O)[C@H]12 (relative stereo) | 82% | 11%
56% | CCCCSC1=N[C@H](C(=O)OC)[C@@H]2C(=O)N(c3ccccc3)C(=O)[C@H]12 (relative stereo) | 89% | 7%
49% | COC(=O)[C@@H]1N=C(SC(C)C)[C@H]2C(=O)N(c3ccccc3)C(=O)[C@H]21 (relative stereo) | 89% | 12%
43% | CCCSC1=N[C@@H](C(=O)OC)[C@@H]2C(=O)N(c3ccccc3)C(=O)[C@H]12 (relative stereo) | 86% | 7%
81% | CCSC1=N[C@@H](C(=O)OC)[C@@H]2C(=O)N(c3ccccc3)C(=O)[C@H]12 (relative stereo) | 91% | 11%
51% | COC(=O)[C@@H]1N=C(SC)[C@H]2C(=O)N(c3ccccc3)C(=O)[C@H]21 (relative stereo) | 93% | 26%
39% | CCCSC1=N[C@H](C(=O)OC)[C@@H]2C(=O)N(c3ccccc3)C(=O)[C@H]12 (relative stereo) | 86% | 9%
26% | CCSC1=N[C@H](C(=O)OC)[C@@H]2C(=O)N(c3ccccc3)C(=O)[C@H]12 (relative stereo) | 89% | inactive
